RGS4 block: inhibitors of human RGS4. P49798. HEK293 M3R/RGS4 inducible, Fluo-4 calcium flux; active compounds read high; triggered by carbachol at its EC20. B-score at 10 µM. 310,000 compounds, 0.45% hits;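 active = B-score, a plate-corrected calcium signal, over three deviations above library mean, with baseline fluorescence within five deviations of library mean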;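 also: RGS4 expression induced by doxycycline in cells with stable M3 receptor; B-score is computed from the integrated fluorescence ratio over baseline after carbachol; higher B-score means a larger calcium signal and so more RGS4 inhibition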
Target sequence (P49798 whole entry, looked up): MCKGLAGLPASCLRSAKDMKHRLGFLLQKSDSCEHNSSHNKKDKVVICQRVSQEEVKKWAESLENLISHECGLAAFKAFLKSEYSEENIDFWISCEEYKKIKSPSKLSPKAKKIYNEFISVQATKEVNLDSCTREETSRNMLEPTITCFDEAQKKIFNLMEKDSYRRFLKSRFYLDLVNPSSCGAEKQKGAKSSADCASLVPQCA
MrgX1 ag: agonists of human MrgX1 receptor. B-score at 10 µM. 310,000 compounds, 0.44% hits. MrgX1-HEK293 cells, Fluo-4 calcium fluorescence, agonist mode; active compounds read high. Q96LB2. AID 588627;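 active = calcium response B-score plate-corrected fluorescence ratio at least 3 library SD, with starting fluorescence B-score inside 5 SD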
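times = overnight plating, then 30 min 37 °C plus 30 min room-temperature dye loading | assay system = stable human MrgX1 HEK293 cell line | input = fifteen thousand cells per well | signal = kinetic calcium dye fluorescence, Fluo-4 NW | dosing = compound delivered in addition one of three | read-out = B-scored fluorescence response ratio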
MrgX1 PAM: human MrgX1 positive allosteric modulation, primary screen. Q96LB2. MrgX1-HEK293, Fluo-4 calcium flux, FDSS; active compounds read high. B-score at 10 µM. 310,000 compounds, 0.63% hits;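 active = plate-corrected calcium response at least 3 library SD above typical, normal starting fluorescence, not activating the receptor alone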;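 also: compound read alongside a low EC10 to EC30 dose of BAM8-22 agonist; peak minus trough fluorescence over baseline measured at the second addition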
KCC2 mod: modulates chloride dependent transport by human KCC2; B-score of Tl+ flux slope (higher = more flux/activation; lower = inhibition) at 10 µM; 190,000 compounds, 2.2% hits; AID 1456; KCC2 cells, thallium flux FluoZin-2 fluorescence;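 active = thallium flux slope and its plate-corrected score both differing from the plate sample mean at a set confidence after two filtering rounds, in either direction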;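 also: slope of fluorescence scaled to starting intensity during 10 to 20 s after thallium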
MrgX1 antagonist: blocks BAM8-22 activation of human MrgX1 receptor | AID 588676 | B-score at 10 µM | Q96LB2 | 310,000 compounds, 1.3% hits | MRGX1-HEK293 calcium flux, Fluo-4, BAM8-22 antagonism; active compounds read low;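 active = calcium-response B-score plate-corrected more than 3 library SD below zero, starting fluorescence within 5 deviations, no agonist response on first addition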;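 also: peak minus trough fluorescence over baseline after final BAM8-22 challenge near maximal dose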
RGS4 act: RGS4 potentiation or activation | HEK293 M3R/inducible RGS4, carbachol calcium flux Fluo4; active compounds read low | B-score at 10 µM | 310,000 compounds, 0.92% hits | AID 463111;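 active = B-score of the integrated calcium signal more than 4 SD below the library mean, with starting fluorescence not abnormally high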;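 also: negative B-score means reduced calcium response which marks RGS4 activation or potentiation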
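Detection: kinetic calcium fluorescence imaging with Fluo4-AM dye, 2 µM / Material: HEK293 cells with stable M3R and inducible RGS4 / Schedule: recording 10 s baseline at 1 Hz, 100 s post-agonist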
* hit, by the source's call; i = inactive; . = not tested or not shown. Compounds with a hit are over-represented: about 4.7% of the library has one in this group of screens.

SMILES	RGS4 block	MrgX1 ag	MrgX1 PAM	KCC2 mod	MrgX1 antagonist	RGS4 act
COc1ccc(C(=O)OCC(=O)Nc2cc(C)c(C)cc2[N+](=O)[O-])cc1	i	i	i	-0.2	i	i
CC1CCCC(C)N1CCCNC(=O)Cn1ncc2c3ccccc3n(C)c2c1=O (centres undefined)	i	i	i	.	i	i
Cc1ccc(S(=O)(=O)N2[C@@H](c3ccccc3F)C(C(=O)O)=CC[C@H]2c2ccc(Cl)c(Cl)c2)cc1	.	i	12*	.	i	.
CCCN1C2CCCC1CC(NC(=O)Nc1cccc(C(C)=O)c1)C2 (centres undefined)	i	i	i	-0.23	i	i
CS(=O)(=O)N(Cc1ccco1)CC(O)Cn1cc(C=O)c2ccccc21 (centres undefined)	i	i	i	0.55	-5.7*	i
CC(=Nc1ccc(C)cc1)c1sc2ccccc2c1O	i	i	i	1.1	i	i
CN(C)C1=NC[C@H](Cc2ccccc2)N1CC1CCC(C(C)(C)C)CC1 (some centres undefined)	i	i	i	.	-6.2*	i
CS(=O)(=O)NNC(=O)Cn1nnc(-c2ccc(OCc3ccccc3Cl)cc2)n1	i	i	9.6*	.	i	i
C=CCNC(=O)c1ccc(C2SCC(=O)N2Cc2ccccc2)cc1 (centres undefined)	i	i	i	0.0027	i	i
CCCn1c(O)c(N=NC(=O)CNC(=O)c2ccncc2)c2ccccc21	i	i	i	.	i	i
CCN(CC)CCN1c2ccccc2Sc2ccc3ccccc3c21	i	i	i	-0.089	i	-7.5*
C=CCn1c(-c2cccc([N+](=O)[O-])c2)n[nH]c1=S	i	i	i	-0.37	i	i
Cc1ccc(NC(=S)N=Nc2c(O)n(C)c3ccc(S(=O)(=O)N4CCOCC4)cc23)cc1	i	.	.	9.6*	.	i
C=C(C)CNC(=S)N/N=C1\CCCCc2ccccc21	i	i	i	11*	i	i
CCCn1c(=N)c(C#N)cc2c(=O)n3ccccc3nc21	i	i	i	0.11	i	i
O=C(N/N=C/c1ccc(OC(=O)c2ccccc2Cl)cc1)c1ccccn1	i	i	i	.	i	i
N#C/C(=C\c1ccccc1)C(=O)N(c1ccccn1)C1CCCCC1	i	33*	i	-1.9	i	i
Cc1ccc(C(=O)N/C(=C\c2cn(S(=O)(=O)N(C)C)c3ccccc23)C(=O)NCCCn2ccnc2)cc1	i	i	i	.	i	i
O=C(c1ccco1)N1CCN(c2ncnc3sc4c(c23)CCC4)CC1	i	i	i	-0.95	i	-7.2*
CC(=O)NC(=S)Nc1ccc(NC(=S)NC(=O)c2cccs2)cc1	i	i	i	.	i	i
Cc1ccc(C)c(NC(=O)C2CCCN(c3cnccn3)C2)c1 (centres undefined)	i	i	i	.	i	i
Cc1cc(OC(=O)c2ccccc2Cl)cc(=O)n1C	i	i	10*	.	i	i
CCOC(=O)C1(CCCc2ccccc2)CCN(C(=O)CN2CCOC2=O)CC1	i	i	7.3*	-1.6	i	i
Nc1ccc(C(=O)O)c(O)c1	i	i	i	0.077	i	i
CCC1CCCCN1CCCNS(=O)(=O)c1ccc2c(c1)oc(=O)n2C (centres undefined)	i	i	18*	.	i	i
COc1ccc(C(=O)NC2CC2)cc1OC1CCN(Cc2ccccc2F)CC1	i	i	i	.	i	i
